Reference: ChEMBL document CHEMBL1149913, “De novo design of nonpeptidic compounds targeting the interactions between interferon-alpha and its cognate cell surface receptor” (J Med Chem, 2008)
The source made the active and inactive calls. The rule behind the calls is not given here.

What was measured:
[1] = biological target: T1, Interferon alpha/beta receptor 1 (Homo sapiens) (UniProt P17181); test: Activity at IFNAR in human Daudi cells assessed as induction of stat1 tyrosine phosphorylation at 100 umol after 5 to 30 mins; assay type: cell-based
T1 sequence (whole entry): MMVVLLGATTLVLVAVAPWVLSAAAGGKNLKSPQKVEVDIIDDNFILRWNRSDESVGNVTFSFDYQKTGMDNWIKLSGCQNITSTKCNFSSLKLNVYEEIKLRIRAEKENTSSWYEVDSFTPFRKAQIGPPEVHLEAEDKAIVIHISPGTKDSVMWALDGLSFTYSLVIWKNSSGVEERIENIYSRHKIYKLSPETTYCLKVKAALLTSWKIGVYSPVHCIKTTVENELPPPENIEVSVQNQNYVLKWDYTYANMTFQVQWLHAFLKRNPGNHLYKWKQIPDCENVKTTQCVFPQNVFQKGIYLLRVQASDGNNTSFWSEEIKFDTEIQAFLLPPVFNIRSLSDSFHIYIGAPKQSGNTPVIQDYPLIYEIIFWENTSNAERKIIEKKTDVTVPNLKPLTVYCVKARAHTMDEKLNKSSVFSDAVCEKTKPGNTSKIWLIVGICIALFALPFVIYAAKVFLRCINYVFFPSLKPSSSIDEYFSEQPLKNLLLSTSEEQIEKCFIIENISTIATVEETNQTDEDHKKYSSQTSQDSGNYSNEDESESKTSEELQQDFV

[2] = biological target: T1, Interferon alpha/beta receptor 1 (Homo sapiens); test: Antagonist activity at IFNAR in human Daudi cells assessed as inhibition of IFN-inducible Stat1 tyrosine phosphorylation by SDS-PAGE; assay type: functional, cell-based
Outline: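 Daudi cells were left untreated or exposed to IFN alfacon-1 (100 pg) for 15 min, with or without compound (dose–response 20–100 µM). Lysates were run on SDS-PAGE, transferred to nitrocellulose and immunoblotted for phospho-Stat1. Membranes were stripped and reprobed for total Stat1, or β-actin served as the loading control.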

[3] = biological target: T1, Interferon alpha/beta receptor 1 (Homo sapiens); test: Antagonist activity at IFNAR in human Daudi cells assessed as reduction of IFN-inducible Stat1:Stat1-pIRE complex formation at 100 umol by electrophoretic mobility shift assay; assay type: functional, cell-based
[4] = biological target: T1, Interferon alpha/beta receptor 1 (Homo sapiens); test: Antagonist activity at IFNAR in human Daudi cells assessed as reduction of IFN-inducible Stat1:Stat3-pIRE complex formation at 100 umol by electrophoretic mobility shift assay; assay type: functional, cell-based

| SMILES | Activity [1] | also measured |
| --- | --- | --- |
| CN(C)CCSc1ccc(-c2cc(-c3ccco3)nc(SCCN(C)C)n2)cc1 | inactive | Activity [2]: Dose-dependent effect; Activity [3]: Active; Activity [4]: Active |
| COCCNc1cc(OCCN(C)C)nc(Oc2ccc(CCN)cc2)n1 | inactive | – |
| CN(C)CCSc1nccc(-c2cccs2)n1 | inactive | – |
| COCCNc1cc(OCCN(C)C)nc(OCCN)n1 | inactive | – |
| CN(C)CCSc1ccc(-c2cc(-c3cccs3)nc(SCCN(C)C)n2)cc1 | inactive | Activity [2]: Dose-dependent effect; Activity [3]: Active; Activity [4]: Active |
| COCCNc1cc(OCCN(C)C)nc(OCCCN)n1 | inactive | – |
| CC(C)Oc1cc(OCCN(C)C)nc(OCCN(C)C)n1 | inactive | – |
| COCCNc1cc(OCCN(C)C)nc(OCCNC(=N)N)n1 | inactive | – |
| COCCNc1cc(OC(C)C)nc(OC(C)C)n1 | inactive | – |
| COCCNc1cc(OCCN(C)C)nc(OCCCNC(=N)N)n1 | inactive | – |
| CN(C)CCSc1nccc(-c2ccco2)n1 | inactive | – |

Now from value to compound, other results behind:

| Activity [1] | SMILES | also measured |
| --- | --- | --- |
| inactive | CC(C)OCCCNc1cc(OCCN(C)C)nc(OCCCN)n1 | – |
| inactive | CC(C)OCCCNc1nc(OCCN)cc(OCCN(C)C)n1 | – |
| inactive | CC(C)OCCCNc1nc(OCCCCN)cc(OCCN(C)C)n1 | – |
| inactive | CCOc1cc(OCCN(C)C)nc(NCCCOC(C)C)n1 | – |
| inactive | CCOc1cc(OCCN(C)C)nc(OCCN(C)C)n1 | – |
| inactive | CCOc1cc(N(C)C)nc(NCCCOC(C)C)n1 | – |
| inactive | CCOc1cc(OCCCN)nc(NCCCOC(C)C)n1 | – |
| inactive | CC(C)OCCCNc1nc(OCCCCNC(=N)N)cc(OCCN(C)C)n1 | – |
| inactive | COCCNc1nc(OCCCCNC(=N)N)cc(OCCN(C)C)n1 | – |
| inactive | CC(C)OCCCNc1cc(OCCN(C)C)nc(OCCCNC(=N)N)n1 | – |
| inactive | CC(C)OCCCNc1nc(OCCCN)cc(OC(C)C)n1 | – |
| inactive | CC(C)OCCCNc1cc(OCCN(C)C)nc(Oc2ccc(CCN)cc2)n1 | – |
| inactive | CCOc1cc(OCCCCN)nc(NCCCOC(C)C)n1 | – |
| inactive | COCCNc1nc(OCCCCN)cc(OCCN(C)C)n1 | – |
| inactive | CC(C)OCCCNc1nc(OCCN(C)C)cc(OC(C)C)n1 | – |
